ChEMBL document CHEMBL1145479, “Tigecycline Efflux as a Mechanism for Nonsusceptibility in Acinetobacter baumannii” (2007)
Converted amounts (≈) assume the structure as drawn.

Legend:
Acinetobacter baumannii [1] = assay: Antimicrobial activity against Acinetobacter baumannii A24D after 4 days in presence of efflux pump inhibitor phenyl-arginine-beta-naphthylamide by broth microdilution method; format: functional; details: 96 h
Acinetobacter baumannii [2] = assay: Antimicrobial activity against Acinetobacter baumannii B46 by broth microdilution method; format: functional
Acinetobacter baumannii [3] = assay: Antimicrobial activity against Acinetobacter baumannii A24D after 4 days by broth microdilution method; format: functional; details: 96 h
Acinetobacter baumannii [4] = assay: Antimicrobial activity against Acinetobacter baumannii A24A after 4 days by broth microdilution method; format: functional; details: 96 h
Acinetobacter baumannii [5] = assay: Antimicrobial activity against Acinetobacter baumannii B46 in presence of efflux pump inhibitor phenyl-arginine-beta-naphthylamide by broth microdilution method; format: functional
Acinetobacter baumannii [6] = assay: Antimicrobial activity against Acinetobacter baumannii C75 by broth microdilution method; format: functional
Acinetobacter baumannii [7] = assay: Antimicrobial activity against Acinetobacter baumannii A24C after 4 days by broth microdilution method; format: functional; details: 96 h
Acinetobacter baumannii [8] = assay: Antimicrobial activity against Acinetobacter baumannii C75 in presence of efflux pump inhibitor phenyl-arginine-beta-naphthylamide by broth microdilution method; format: functional
Acinetobacter baumannii [9] = assay: Antimicrobial activity against Acinetobacter baumannii A24B after 4 days by broth microdilution method; format: functional; details: 96 h
Acinetobacter baumannii [10] = assay: Antimicrobial activity against Acinetobacter baumannii A24 in presence of efflux pump inhibitor phenyl-arginine-beta-naphthylamide by broth microdilution method; format: functional
Acinetobacter baumannii [11] = assay: Antimicrobial activity against Acinetobacter baumannii D54 by broth microdilution method; format: functional
Acinetobacter baumannii [12] = assay: Antimicrobial activity against Acinetobacter baumannii A24 by broth microdilution method; format: functional
Acinetobacter baumannii [13] = assay: Antimicrobial activity against Acinetobacter baumannii A24B after 4 days by agar dilution method; format: functional; details: 96 h
In short: (§1)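 Fresh cultures were passaged overnight on tigecycline-containing Mueller-Hinton II agar, boiled before inoculation to prevent tigecycline oxidative degradation. […] Inoculum was 0.5 McFarland. Tigecycline MICs were recorded daily by agar dilution.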

Acinetobacter baumannii [14] = assay: Inhibition of AdeABC efflux pump protein in Acinetobacter baumannii A24D assessed as ethidium bromide accumulation at 100 uM; design: scale not given: the % may be the effect or the level left
In short: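 Overnight cells were pelleted and resuspended to A600 0.2 in sodium phosphate buffer, pH 7.0. Ethidium bromide was added at 2 μg/ml final and incubated 420 s. CCCP was then added at 100 μM final for a further 180 s. Fluorescence was read at ex 530 / em 600 nm, with cell-only background subtracted. The value is the percent increase in accumulation after CCCP.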

Acinetobacter baumannii [15] = assay: Antimicrobial activity against Acinetobacter baumannii B46 by agar dilution method; format: functional
In short: (§2)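 Tigecycline MIC first estimated by Etest, then confirmed by agar dilution on Mueller-Hinton II agar. Strains were grown in LB broth.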

Acinetobacter baumannii [16] = assay: Inhibition of AdeABC efflux pump protein in Acinetobacter baumannii A24 assessed as ethidium bromide accumulation at 100 uM; design: scale not given: the % may be the effect or the level left
In short: (§3)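 Overnight cells pelleted and resuspended to A600 0.2 in sodium phosphate buffer pH 7.0, with ethidium bromide at 2 μg/ml final. Incubated 420 s, then CCCP (protonophore) added at 100 μM final for a further 180 s. Fluorescence read at ex 530/em 600 nm, cell-only background subtracted, and expressed as percent increase in accumulation after CCCP.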

Acinetobacter baumannii [17] = assay: Inhibition of AdeABC multidrug efflux pump in Acinetobacter baumannii C75 assessed as ethidium bromide accumulation at 100 uM; design: scale not given: the % may be the effect or the level left; in short: as §3
Acinetobacter baumannii [18] = assay: Antimicrobial activity against Acinetobacter baumannii A24 in presence of efflux pump inhibitor phenyl-arginine-beta-naphthylamide by agar dilution method; format: functional
Acinetobacter baumannii [19] = assay: Antimicrobial activity against Acinetobacter baumannii B46 in presence of efflux pump inhibitor phenyl-arginine-beta-naphthylamide by agar dilution method; format: functional
Acinetobacter baumannii [20] = assay: Antimicrobial activity against Acinetobacter baumannii A24C after 4 days by agar dilution method; format: functional; details: 96 h; in short: as §1
Acinetobacter baumannii [21] = assay: Antimicrobial activity against Acinetobacter baumannii A24D after 4 days by agar dilution method; format: functional; details: 96 h; in short: as §1
Acinetobacter baumannii [22] = assay: Antimicrobial activity against Acinetobacter baumannii D54 by agar dilution method; format: functional
In short: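 Tigecycline MIC screened by Etest and confirmed by agar dilution on Mueller-Hinton II agar; strains cultivated in LB broth.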

Acinetobacter baumannii [23] = assay: Antimicrobial activity against Acinetobacter baumannii C75 by agar dilution method; format: functional; in short: as §2
Acinetobacter baumannii [24] = assay: Antimicrobial activity against Acinetobacter baumannii A24A after 4 days by agar dilution method; format: functional; details: 96 h; in short: as §1
Acinetobacter baumannii [25] = assay: Antimicrobial activity against Acinetobacter baumannii A24D after 4 days in presence of efflux pump inhibitor phenyl-arginine-beta-naphthylamide by agar dilution method; format: functional; details: 96 h
In short: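 Tigecycline MIC determined by agar dilution on Mueller-Hinton agar containing PABN, for bacteria from the final day of growth. PABN was dissolved in water as a 25 mg/ml stock and added to agar cooled to 50°C.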

Acinetobacter baumannii [26] = assay: Inhibition of AdeABC efflux pump protein in Acinetobacter baumannii D54 assessed as ethidium bromide accumulation at 100 uM; design: scale not given: the % may be the effect or the level left; in short: as §3
Acinetobacter baumannii [27] = assay: Inhibition of AdeABC efflux pump protein in Acinetobacter baumannii B46 assessed as ethidium bromide accumulation at 100 uM; design: scale not given: the % may be the effect or the level left; in short: as §3
Acinetobacter baumannii [28] = assay: Antimicrobial activity against Acinetobacter baumannii A24 by agar dilution method; format: functional; in short: as §2
Acinetobacter baumannii [29] = assay: Antimicrobial activity against Acinetobacter baumannii C75 in presence of efflux pump inhibitor phenyl-arginine-beta-naphthylamide by agar dilution method; format: functional

SMILES	MIC (Acinetobacter baumannii [1])	MIC (Acinetobacter baumannii [2])	MIC (Acinetobacter baumannii [3])	MIC (Acinetobacter baumannii [4])	MIC (Acinetobacter baumannii [5])	MIC (Acinetobacter baumannii [6])	MIC (Acinetobacter baumannii [7])	MIC (Acinetobacter baumannii [8])	MIC (Acinetobacter baumannii [9])	MIC (Acinetobacter baumannii [10])	MIC (Acinetobacter baumannii [11])	MIC (Acinetobacter baumannii [12])	further results
CO/N=C(\C(=O)N[C@@H]1C(=O)N2C(C(=O)[O-])=C(C[N+]3(C)CCCC3)CS[C@H]12)c1csc(N)n1 [CEFEPIME]	1 µg/mL	> 256 µg/mL	16 µg/mL (≈ 33.3 µM)	12 µg/mL (≈ 25 µM)	128 µg/mL	> 256 µg/mL	16 µg/mL (≈ 33.3 µM)	16 µg/mL	12 µg/mL (≈ 25 µM)	3 µg/mL	1.5 µg/mL (≈ 3.12 µM)	–	–
CC(C)(O/N=C(\C(=O)N[C@@H]1C(=O)N2C(C(=O)[O-])=C(C[n+]3ccccc3)CS[C@H]12)c1csc(N)n1)C(=O)O [CEFTAZIDIME]	32 µg/mL	96 µg/mL (≈ 176 µM)	> 256 µg/mL	> 256 µg/mL	8 µg/mL	192 µg/mL (≈ 351 µM)	> 256 µg/mL	8 µg/mL	> 256 µg/mL	96 µg/mL	4 µg/mL (≈ 7.32 µM)	> 256 µg/mL	–
O=C(N[C@H](CO)[C@H](O)c1ccc([N+](=O)[O-])cc1)C(Cl)Cl [CHLORAMPHENICOL]	4 µg/mL	32 µg/mL (≈ 99 µM)	16 µg/mL (≈ 49.5 µM)	96 µg/mL (≈ 297 µM)	8 µg/mL	32 µg/mL (≈ 99 µM)	96 µg/mL (≈ 297 µM)	8 µg/mL	96 µg/mL (≈ 297 µM)	12 µg/mL	0.25 µg/mL (≈ 0.774 µM)	16 µg/mL (≈ 49.5 µM)	–
O=C(O)c1cn(C2CC2)c2cc(N3CCNCC3)c(F)cc2c1=O [CIPROFLOXACIN]	128 µg/mL	128 µg/mL (≈ 386 µM)	512 µg/mL (≈ 1550 µM)	256 µg/mL (≈ 773 µM)	128 µg/mL	512 µg/mL (≈ 1550 µM)	256 µg/mL (≈ 773 µM)	256 µg/mL	256 µg/mL (≈ 773 µM)	128 µg/mL	0.25 µg/mL (≈ 0.754 µM)	256 µg/mL (≈ 773 µM)	–
C[C@@H](O)[C@H]1C(=O)N2C(C(=O)O)=C(SCCNC=N)C[C@H]12 [IMIPENEM ANHYDROUS]	0.064 µg/mL	1.5 µg/mL (≈ 5.01 µM)	0.5 µg/mL (≈ 1.67 µM)	0.125 µg/mL (≈ 0.418 µM)	0.25 µg/mL	1.5 µg/mL (≈ 5.01 µM)	0.19 µg/mL (≈ 0.635 µM)	0.125 µg/mL	0.125 µg/mL (≈ 0.418 µM)	0.032 µg/mL	0.125 µg/mL (≈ 0.418 µM)	0.38 µg/mL (≈ 1.27 µM)	–
C[C@@H](O)[C@H]1C(=O)N2C(C(=O)O)=C(S[C@@H]3CN[C@H](C(=O)N(C)C)C3)[C@H](C)[C@H]12 [MEROPENEM]	0.094 µg/mL	4 µg/mL (≈ 10.4 µM)	2 µg/mL (≈ 5.22 µM)	0.75 µg/mL (≈ 1.96 µM)	0.25 µg/mL	4 µg/mL (≈ 10.4 µM)	0.75 µg/mL (≈ 1.96 µM)	0.125 µg/mL	0.75 µg/mL (≈ 1.96 µM)	0.094 µg/mL	0.25 µg/mL (≈ 0.652 µM)	1 µg/mL (≈ 2.61 µM)	–
CN(C)c1ccc(O)c2c1C[C@H]1C[C@H]3[C@H](N(C)C)C(O)=C(C(N)=O)C(=O)[C@@]3(O)C(O)=C1C2=O [MINOCYCLINE]	8 µg/mL	0.25 µg/mL (≈ 0.546 µM)	32 µg/mL (≈ 69.9 µM)	12 µg/mL (≈ 26.2 µM)	0.25 µg/mL	2 µg/mL (≈ 4.37 µM)	16 µg/mL (≈ 35 µM)	1 µg/mL	16 µg/mL (≈ 35 µM)	2 µg/mL	0.125 µg/mL (≈ 0.273 µM)	32 µg/mL (≈ 69.9 µM)	–
CCN1CCN(C(=O)N[C@@H](C(=O)N[C@@H]2C(=O)N3[C@@H]2SC(C)(C)[C@@H]3C(=O)O)c2ccccc2)C(=O)C1=O [PIPERACILLIN]	1 µg/mL	256 µg/mL (≈ 495 µM)	24 µg/mL (≈ 46.4 µM)	12 µg/mL (≈ 23.2 µM)	–	48 µg/mL (≈ 92.7 µM)	16 µg/mL (≈ 30.9 µM)	8 µg/mL	12 µg/mL (≈ 23.2 µM)	3 µg/mL	16 µg/mL (≈ 30.9 µM)	16 µg/mL (≈ 30.9 µM)	–
CN(C)c1cc(NC(=O)CNC(C)(C)C)c(O)c2c1C[C@H]1C[C@H]3[C@H](N(C)C)C(O)=C(C(N)=O)C(=O)[C@@]3(O)C(O)=C1C2=O [TIGECYCLINE]	–	–	–	–	–	–	–	–	–	–	–	–	MIC (Acinetobacter baumannii [13]): 2 µg/mL (≈ 3.41 µM); Activity (Acinetobacter baumannii [14]): 114%; MIC (Acinetobacter baumannii [15]): 4 µg/mL (≈ 6.83 µM); Activity (Acinetobacter baumannii [16]): 52%; Activity (Acinetobacter baumannii [17]): 206%; MIC (Acinetobacter baumannii [18]): 2 µg/mL; MIC (Acinetobacter baumannii [19]): 1 µg/mL; MIC (Acinetobacter baumannii [20]): 6 µg/mL (≈ 10.2 µM); MIC (Acinetobacter baumannii [21]): 24 µg/mL (≈ 41 µM); MIC (Acinetobacter baumannii [22]): 0.125 µg/mL (≈ 0.213 µM); MIC (Acinetobacter baumannii [23]): 16 µg/mL (≈ 27.3 µM); MIC (Acinetobacter baumannii [24]): 2 µg/mL (≈ 3.41 µM); MIC (Acinetobacter baumannii [25]): 2 µg/mL; Activity (Acinetobacter baumannii [26]): 31%; Activity (Acinetobacter baumannii [27]): 115%; MIC (Acinetobacter baumannii [28]): 2 µg/mL (≈ 3.41 µM); MIC (Acinetobacter baumannii [29]): 4 µg/mL
NC[C@H]1O[C@H](O[C@H]2[C@H](O)[C@@H](O[C@H]3O[C@H](CO)[C@@H](O)[C@H](N)[C@H]3O)[C@H](N)C[C@@H]2N)[C@H](N)C[C@@H]1O [TOBRAMYCIN]	8 µg/mL	24 µg/mL (≈ 51.3 µM)	16 µg/mL (≈ 34.2 µM)	3 µg/mL (≈ 6.42 µM)	16 µg/mL	16 µg/mL (≈ 34.2 µM)	6 µg/mL (≈ 12.8 µM)	6 µg/mL	4 µg/mL (≈ 8.56 µM)	3 µg/mL	0.75 µg/mL (≈ 1.6 µM)	4 µg/mL (≈ 8.56 µM)	–
